Assay results from ChEMBL document CHEMBL1137277, “Synthesis of highly substituted dibenzo[b,f]azocines and their evaluation as protein kinase inhibitors” (Bioorg Med Chem Lett, 2006).
Active and inactive are the calls of the source. The rule behind the calls is not given here.

Legend:
[1] = target: T1, cAMP-dependent protein kinase (PKA) (Homo sapiens, UniProt P22694+P17612+P22612); experiment: Inhibition of PKA-mediated phosphorylation of kemptide at 100 uM; type: protein assay
Outline: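 PKA (41 µg/ml) with kemptide (10 µM) and compound at 100 µM in 40 mM Tris pH 7.5, 20 mM MgCl2, 0.1 mg/ml BSA; equilibrated 1 h. ATP added (1 µM); after 10 min, remaining ATP read by Kinase-Glo Plus luminescence. DMSO and no-kinase controls; means of two replicates.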

[2] = target: Protein kinase C (PKC) (Homo sapiens) (UniProt O94806+P41743+P17252+P05129+Q05655+P05771+Q05513+Q02156+P24723+Q15139+Q04759); experiment: Inhibition of PKC-mediated phosphorylation of neurogranin at 100 uM; type: protein assay
Outline: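 PKC (0.33 µg/ml), neurogranin (20 µM), compound 100 µM in 20 mM Tris pH 7.5, 10 mM MgCl2, 0.1 mg/ml BSA, 250 µM EGTA, 400 µM CaCl2 plus lipid activator (phosphatidylserine, […], CaCl2); 1 h equilibration. DMSO and no-kinase controls; duplicate means.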

[3] = target: T1, cAMP-dependent protein kinase (PKA); experiment: Inhibition of PKA-mediated phosphorylation of kemptide

CCc1cccc2c1CNc1c(cccc1CCc1ccccc1)/C=C\2COc1ccccc1OC
Activity [1]: inactive | Activity [2]: inactive

CCc1cccc2c1CNc1c(cccc1CCc1ccccc1)/C=C\2COc1ccccc1C(=O)OC
Activity [1]: inactive | Activity [2]: inactive

CCc1cccc2c1CNc1c(cccc1CCc1ccccc1)/C=C\2COc1ccc(F)cc1
Activity [1]: inactive | Activity [2]: inactive

CCc1cccc2c1CNc1c(cccc1CCc1ccccc1)/C=C\2COc1ccc(OC)cc1
Activity [1]: inactive | Activity [2]: inactive

CCc1cccc2c1CNc1c(cccc1CCc1ccccc1)/C=C\2COc1cccc([N+](=O)[O-])c1
Activity [1]: inactive | Activity [2]: inactive

CCc1cccc2c1CNc1c(cccc1CCc1ccccc1)/C=C\2COc1ccccc1Cl
Activity [1]: inactive | Activity [2]: inactive

CCc1cccc2c1CNc1c(cccc1CCc1ccccc1)/C=C\2COc1ccc([N+](=O)[O-])cc1
Activity [1]: inactive | Activity [2]: inactive

CCc1cccc2c1CNc1c(cccc1CCc1ccccc1)/C=C\2COc1ccc(C(=O)OC)cc1
Activity [1]: inactive | Activity [2]: inactive

CCc1cccc2c1CNc1c(cccc1CCc1ccccc1)/C=C\2COc1ccccc1NC(C)=O
IC50 [3]: 122 µM | Activity [2]: inactive

CCc1cccc2c1CNc1c(cccc1CCc1ccccc1)/C=C\2COc1ccccc1[N+](=O)[O-]
Activity [1]: inactive | Activity [2]: inactive

CCc1cccc2c1CNc1c(cccc1CCc1ccccc1)/C=C\2COc1ccccc1F
Activity [1]: inactive | Activity [2]: inactive

CCc1cccc2c1CNc1c(cccc1CCc1ccccc1)/C=C\2COc1ccccc1C(F)(F)F
Activity [1]: inactive | Activity [2]: inactive

CCc1cccc2c1CNc1c(cccc1CCc1ccccc1)/C=C\2COc1ccccc1
Activity [1]: inactive | Activity [2]: inactive

CCc1cccc2c1CNc1c(cccc1CCc1ccccc1)/C=C\2COc1cccc(OC)c1
Activity [1]: inactive | Activity [2]: inactive

CCc1cccc2c1CNc1c(cccc1CCc1ccccc1)/C=C\2COc1cccc(C(=O)OC)c1
Activity [1]: inactive | Activity [2]: inactive

CCc1cccc2c1CNc1c(cccc1CCc1ccccc1)/C=C\2COc1cccc(C(F)(F)F)c1
Activity [1]: inactive | Activity [2]: inactive

CCc1cccc2c1CNc1c(cccc1CCc1ccccc1)/C=C\2COc1cccc(F)c1
Activity [1]: inactive | Activity [2]: inactive

CCc1cccc2c1CNc1c(cccc1CCc1ccccc1)/C=C\2COc1ccc(Cl)cc1
Activity [1]: inactive | Activity [2]: inactive

CCc1cccc2c1CNc1c(cccc1CCc1ccccc1)/C=C\2COc1cccc(Cl)c1
Activity [1]: inactive | Activity [2]: inactive
